Data: paper PMC3569859 (Bioorganic & medicinal chemistry, 2008)

Tested on: sodium currents expressed in rat hippocampal neurons
Assay type: cell-based
Conditions: cultured hippocampal neurons
Summary of the method: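 E18 rat hippocampal neurons were trypsin-dissociated and kept up to 4 weeks on poly-L-lysine over a glial monolayer in serum-free MEM with N2. Whole-cell clamp was done at 20–22 °C with a CsF pipette and a 30 mM NaCl bath containing Cd2+ and TEA, both pH 7.3. After 5 min at −90 mV, 25 ms steps to −10 mV were applied with P/4 leak subtraction. Test compound was superfused at 50 μM, then washed out.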

Compound | Reversibility of Na current block on washout
CC(C)c1cc(CCCCC(O)(C(N)=O)C(F)(F)F)cc(C(C)C)c1O (centres unmarked) [Compound 4, 2-Hydroxy-6-(4-hydroxy-3,5-diisopropyl-phenyl)-2-trifluoromethyl-hexanoic acid amide] | fully reversible
CC(C)c1cc(CCCCCCC(O)(C(N)=O)C(F)(F)F)cc(C(C)C)c1O (centres unmarked) [Compound 5, 2-Hydroxy-8-(4-hydroxy-3,5-diisopropyl-phenyl)-2-trifluoromethyl-octanoic acid amide] | fully reversible
